This note sets out measurements from ChEMBL document CHEMBL4261552, “4-Hydroxy-N-[3,5-bis(trifluoromethyl)phenyl]-1,2,5-thiadiazole-3-carboxamide: a novel inhibitor of the canonical NF-κB cascade” (Medchemcomm, 2017).

Assay [1] deals with T1, Inhibitor of nuclear factor kappa-B kinase subunit beta (Homo sapiens, UniProt O14920).
T1 sequence (O14920 whole entry): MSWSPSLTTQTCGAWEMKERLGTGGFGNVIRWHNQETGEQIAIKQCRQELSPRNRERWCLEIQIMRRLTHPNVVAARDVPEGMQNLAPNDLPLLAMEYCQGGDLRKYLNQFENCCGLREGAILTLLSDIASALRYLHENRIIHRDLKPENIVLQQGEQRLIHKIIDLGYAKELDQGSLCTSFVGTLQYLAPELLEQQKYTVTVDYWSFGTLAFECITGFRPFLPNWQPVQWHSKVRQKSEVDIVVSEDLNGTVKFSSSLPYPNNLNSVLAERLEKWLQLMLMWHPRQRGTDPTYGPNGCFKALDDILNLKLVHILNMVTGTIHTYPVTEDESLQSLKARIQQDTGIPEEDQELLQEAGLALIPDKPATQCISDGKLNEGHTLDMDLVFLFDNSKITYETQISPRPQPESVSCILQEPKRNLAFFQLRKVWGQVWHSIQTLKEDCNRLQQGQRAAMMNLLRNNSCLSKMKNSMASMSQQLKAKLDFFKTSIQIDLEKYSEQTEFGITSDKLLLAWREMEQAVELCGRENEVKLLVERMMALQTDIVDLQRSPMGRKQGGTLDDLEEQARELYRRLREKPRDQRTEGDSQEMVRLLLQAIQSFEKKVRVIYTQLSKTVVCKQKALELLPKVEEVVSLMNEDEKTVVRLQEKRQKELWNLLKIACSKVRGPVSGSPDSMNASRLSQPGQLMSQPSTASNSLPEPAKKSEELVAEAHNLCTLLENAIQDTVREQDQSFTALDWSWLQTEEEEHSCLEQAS
As to the kind of experiment: Inhibition of human IKKbeta using ERLLDDRHDSGLDSMKDEE as substrate after 60 mins in presence of ATP by ADP-Glo kinase assay. In general terms: ADP-Glo turns the ADP formed in a reaction into a luminescent signal.

Assay [2] has as its target T2, Inhibitor of nuclear factor kappa-B kinase subunit alpha (Homo sapiens) (UniProt O15111).
T2 sequence (whole entry): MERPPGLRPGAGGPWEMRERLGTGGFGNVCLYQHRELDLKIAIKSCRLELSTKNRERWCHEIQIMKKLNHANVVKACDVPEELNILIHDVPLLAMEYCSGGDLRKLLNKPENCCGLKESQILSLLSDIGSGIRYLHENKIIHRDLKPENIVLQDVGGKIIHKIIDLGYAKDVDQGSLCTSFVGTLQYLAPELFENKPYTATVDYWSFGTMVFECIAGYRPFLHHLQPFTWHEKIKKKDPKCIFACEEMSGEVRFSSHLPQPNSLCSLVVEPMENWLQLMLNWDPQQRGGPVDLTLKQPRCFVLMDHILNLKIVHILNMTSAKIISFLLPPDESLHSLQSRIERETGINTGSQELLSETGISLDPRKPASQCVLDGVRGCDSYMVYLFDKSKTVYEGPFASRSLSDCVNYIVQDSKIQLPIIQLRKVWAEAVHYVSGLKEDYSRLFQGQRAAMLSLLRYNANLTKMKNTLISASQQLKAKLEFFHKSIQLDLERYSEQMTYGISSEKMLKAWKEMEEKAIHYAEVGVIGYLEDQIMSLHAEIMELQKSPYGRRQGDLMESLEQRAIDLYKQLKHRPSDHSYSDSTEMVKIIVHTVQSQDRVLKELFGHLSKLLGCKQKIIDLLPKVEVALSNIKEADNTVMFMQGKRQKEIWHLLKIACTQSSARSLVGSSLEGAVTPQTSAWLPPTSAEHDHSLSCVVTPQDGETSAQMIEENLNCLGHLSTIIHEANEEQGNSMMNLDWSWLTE
Put plainly: Inhibition of human IKKalpha at 100 uM using ERLLDDRHDSGLDSMKDEE as substrate after 60 mins in presence of ATP by ADP-Glo kinase assay relative to control.

For assay [3], the target named is T3, Inhibitor of nuclear factor kappa-B kinase subunit epsilon (Homo sapiens) (UniProt Q14164).
T3 sequence (whole entry): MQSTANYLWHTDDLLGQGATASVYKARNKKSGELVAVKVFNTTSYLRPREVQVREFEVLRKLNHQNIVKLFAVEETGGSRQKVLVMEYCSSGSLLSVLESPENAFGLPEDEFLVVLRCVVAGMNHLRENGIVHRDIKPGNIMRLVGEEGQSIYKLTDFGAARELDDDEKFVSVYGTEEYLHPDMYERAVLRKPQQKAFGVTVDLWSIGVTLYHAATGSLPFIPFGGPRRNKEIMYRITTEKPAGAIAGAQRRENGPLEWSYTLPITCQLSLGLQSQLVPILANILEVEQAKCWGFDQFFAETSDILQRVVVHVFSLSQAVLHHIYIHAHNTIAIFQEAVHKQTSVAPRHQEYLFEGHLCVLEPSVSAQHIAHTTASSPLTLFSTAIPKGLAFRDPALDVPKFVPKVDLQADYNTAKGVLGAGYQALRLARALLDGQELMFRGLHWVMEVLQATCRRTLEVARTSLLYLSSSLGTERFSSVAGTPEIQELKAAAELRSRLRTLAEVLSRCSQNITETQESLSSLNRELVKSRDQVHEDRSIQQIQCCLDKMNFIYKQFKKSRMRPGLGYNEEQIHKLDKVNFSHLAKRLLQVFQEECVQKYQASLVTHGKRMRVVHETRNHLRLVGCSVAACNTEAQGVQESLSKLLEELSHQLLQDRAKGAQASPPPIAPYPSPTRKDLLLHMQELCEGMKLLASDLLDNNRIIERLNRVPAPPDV
Put plainly: Inhibition of human IKKepsilon at 100 uM using ERLLDDRHDSGLDSMKDEE as substrate after 60 mins in presence of ATP by ADP-Glo kinase assay relative to control.

Assay [4] deals with Mitogen-activated protein kinase kinase kinase 14 (Homo sapiens, UniProt Q99558). As to the kind of experiment: Inhibition of human NIK at 100 uM using AKDVDQGSLCTSFVGTLQY as substrate after 60 mins in presence of ATP by ADP-Glo kinase assay relative to control.
Sequence of Mitogen-activated protein kinase kinase kinase 14 (Q99558 whole entry, looked up): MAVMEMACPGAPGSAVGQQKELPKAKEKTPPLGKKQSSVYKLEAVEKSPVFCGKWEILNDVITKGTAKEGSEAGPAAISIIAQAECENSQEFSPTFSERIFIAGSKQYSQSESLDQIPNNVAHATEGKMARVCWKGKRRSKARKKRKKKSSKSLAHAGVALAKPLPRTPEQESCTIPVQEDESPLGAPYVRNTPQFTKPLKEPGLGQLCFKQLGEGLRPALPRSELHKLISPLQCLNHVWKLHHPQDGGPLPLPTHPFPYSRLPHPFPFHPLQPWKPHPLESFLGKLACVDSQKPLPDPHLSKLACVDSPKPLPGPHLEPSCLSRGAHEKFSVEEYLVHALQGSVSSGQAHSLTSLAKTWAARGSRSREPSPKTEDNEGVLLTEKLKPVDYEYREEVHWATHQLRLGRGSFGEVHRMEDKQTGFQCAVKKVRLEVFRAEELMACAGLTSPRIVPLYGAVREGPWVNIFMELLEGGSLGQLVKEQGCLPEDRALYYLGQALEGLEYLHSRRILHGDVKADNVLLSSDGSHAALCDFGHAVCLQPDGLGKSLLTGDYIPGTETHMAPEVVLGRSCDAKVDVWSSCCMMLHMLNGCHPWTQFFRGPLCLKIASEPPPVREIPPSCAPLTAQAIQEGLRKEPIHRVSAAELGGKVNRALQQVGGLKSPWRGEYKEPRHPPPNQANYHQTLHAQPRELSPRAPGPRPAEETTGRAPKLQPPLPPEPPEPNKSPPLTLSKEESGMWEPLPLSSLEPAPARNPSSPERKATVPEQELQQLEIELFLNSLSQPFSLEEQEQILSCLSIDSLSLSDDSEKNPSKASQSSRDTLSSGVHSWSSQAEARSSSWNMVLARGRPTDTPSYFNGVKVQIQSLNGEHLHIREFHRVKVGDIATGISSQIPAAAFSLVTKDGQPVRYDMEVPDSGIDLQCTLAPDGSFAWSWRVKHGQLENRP
Another assay relates to Jurkat. As to the kind of experiment: Inhibition of TNFalpha-activated canonical NF-kB signaling pathway in human Jurkat cells assessed as residual activity at 1 uM after 6 hrs by luciferase reporter gene assay relative to control. Type of assay: cell-based. In outline:
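Jurkat cells nucleofected with 3 µg of NF-κB-RE firefly luciferase and TK-Renilla plasmids (10:1), then cultured 24 h at 37 °C. Compound added for a further 6 h, with TNFα in the last 20 min. Firefly luminescence normalized to Renilla and expressed as % of DMSO+TNFα control; mean ± SD of three experiments.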

A further assay relates to MDA-MB-231. As to the kind of experiment: Antiproliferative activity against human MDA-MB-231 cells assessed as DNA content after 72 hrs by Hoechst 33258 staining based fluorescence assay. It counts as functional, cell-based. As to conditions: MDA-MB-231, 72 h. Put shortly: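 MDA-MB-231 cells (5 x 10³/well) grown in DMEM with 10% FBS and exposed to 0.001 - 200 µM compound or DMSO vehicle for 72 h. Cells were washed with PBS and lysed in 0.02% SDS in SSC buffer for 1 h at 37 °C. Hoechst 33258 (1 µg/mL) was then added and fluorescence read at ex 355/em 460 nm. IC50 taken by nonlinear regression; mean ± SD of three independent experiments.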

The structures appear in SMILES notation.

What is called IC50 is the concentration needed to halve the response being measured. A word on the inhibition: it is the share of the control response that was lost under treatment. In the case of `O=C(Nc1cc(C(F)(F)F)cc(C(F)(F)F)c1)c1nsnc1O`, the IC50 in assay [1] is greater than 100 µM; in the assay on MDA-MB-231, 1.29 µM. In addition, the inhibition amounted to 25.2% in assay [2], 30.2% in assay [3] and 4.34% in assay [4]. Also, the Activity in the assay on Jurkat was 15.9%.

Take `O=C(Nc1cc(C(F)(F)F)cc(C(F)(F)F)c1)c1cc(Cl)ccc1O` [IMD-0354]: the concentration for half-maximal inhibition (IC50) in assay [1] is greater than 100 µM; in the assay with MDA-MB-231, 0.64 µM. Also, the inhibition in assay [2] worked out at 3.45%; in assay [3], 30.5%; in assay [4] it was 13.8%. Moreover, the Activity in the assay on Jurkat amounted to 23.5%.
